What was measured:
[1] = Drug metabolism in cynomolgus monkey liver microsomes assessed as formation of 5-(4-((6-hydroxy-1-methyl-1H-benzo[d]imidazol-2-yl)methoxy)benzyl)thiazolidine-2,4-dione at 20 uM after 2 hrs by radio-HPLC/LC-MS/MS analysis in presence of NADPH-generating system and NADPH-generating system/SAM; assay type: ADME, Macaca fascicularis
[2] = biological target: T1, UDP-glucuronosyltransferase 1A8 (Homo sapiens, UniProt Q9HAW9); test: Activity of human UGT1A8 expressed in microsomes isolated from baculovirus infected insect cell assessed as enzyme-mediated (2S,3S,4S,5R,6R)-6-((1-carboxy-2-(4-((6-methoxy-1-methyl-1H-benzo[d]imidazol-2-yl)methoxy)phenyl)ethylthio)carbonylamino)-3,4,5-trihydroxytetrahydro-2H-pyran-2-carboxylic acid formation at 20 uM after 4 hrs by radio-HPLC/LC-MS/MS analysis in presence of UDPGA; assay type: ADME
T1 sequence (Q9HAW9 whole entry): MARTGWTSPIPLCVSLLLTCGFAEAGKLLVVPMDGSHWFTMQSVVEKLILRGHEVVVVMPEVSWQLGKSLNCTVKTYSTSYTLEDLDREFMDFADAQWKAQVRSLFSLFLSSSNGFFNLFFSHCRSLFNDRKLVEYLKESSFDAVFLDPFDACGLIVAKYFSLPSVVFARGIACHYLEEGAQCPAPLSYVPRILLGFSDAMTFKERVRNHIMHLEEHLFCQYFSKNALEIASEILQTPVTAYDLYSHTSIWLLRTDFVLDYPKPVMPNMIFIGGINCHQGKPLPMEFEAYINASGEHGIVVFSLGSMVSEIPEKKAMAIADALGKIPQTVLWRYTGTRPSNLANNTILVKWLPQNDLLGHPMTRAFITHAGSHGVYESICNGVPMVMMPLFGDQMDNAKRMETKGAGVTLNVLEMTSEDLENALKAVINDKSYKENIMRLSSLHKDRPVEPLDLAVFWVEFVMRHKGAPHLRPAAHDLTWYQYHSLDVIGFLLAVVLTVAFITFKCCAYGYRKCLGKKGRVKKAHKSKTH

[3] = biological target: T2, UDP-glucuronosyltransferase 2B4 (Homo sapiens, UniProt P06133); test: Activity of human UGT2B4 expressed in microsomes isolated from baculovirus infected insect cell assessed as enzyme-mediated 2-mercapto-3-(4-((6-methoxy-1-methyl-1H-benzo[d]imidazol-2-yl)methoxy)phenyl)propanoic acid formation at 20 uM after 4 hrs by radio-HPLC/LC-MS/MS analysis in presence of UDPGA; assay type: ADME
T2 sequence (P06133 whole entry): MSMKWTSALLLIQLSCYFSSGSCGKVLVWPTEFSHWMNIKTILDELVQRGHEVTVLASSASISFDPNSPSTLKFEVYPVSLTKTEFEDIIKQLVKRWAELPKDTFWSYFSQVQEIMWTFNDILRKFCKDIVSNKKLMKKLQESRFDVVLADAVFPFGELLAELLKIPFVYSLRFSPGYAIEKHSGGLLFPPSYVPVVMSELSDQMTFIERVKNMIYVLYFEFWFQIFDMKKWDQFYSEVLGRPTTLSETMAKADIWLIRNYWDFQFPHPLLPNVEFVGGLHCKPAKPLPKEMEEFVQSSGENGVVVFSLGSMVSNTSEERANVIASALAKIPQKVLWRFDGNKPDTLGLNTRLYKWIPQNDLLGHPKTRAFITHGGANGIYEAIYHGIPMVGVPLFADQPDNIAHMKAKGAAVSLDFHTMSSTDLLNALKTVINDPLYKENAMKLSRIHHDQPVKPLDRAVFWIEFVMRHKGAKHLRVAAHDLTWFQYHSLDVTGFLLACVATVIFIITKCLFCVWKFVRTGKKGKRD

Cytochrome P450 3A5 = Cytochrome P450 3A5 (Homo sapiens, UniProt P20815); test: Activity of human CYP3A5 expressed in microsomes isolated from baculovirus infected insect cell assessed as enzyme-mediated 3-(4-((6-methoxy-1-methyl-1H-benzo[d]imidazol-2-yl)methoxy)phenyl)-2-(methylthio)propanamide formation at 20 uM after 2 hrs by radio-HPLC/LC-MS/MS analysis in presence of NADPH-generating system/SAM; assay type: ADME
Sequence of Cytochrome P450 3A5 (P20815 whole entry): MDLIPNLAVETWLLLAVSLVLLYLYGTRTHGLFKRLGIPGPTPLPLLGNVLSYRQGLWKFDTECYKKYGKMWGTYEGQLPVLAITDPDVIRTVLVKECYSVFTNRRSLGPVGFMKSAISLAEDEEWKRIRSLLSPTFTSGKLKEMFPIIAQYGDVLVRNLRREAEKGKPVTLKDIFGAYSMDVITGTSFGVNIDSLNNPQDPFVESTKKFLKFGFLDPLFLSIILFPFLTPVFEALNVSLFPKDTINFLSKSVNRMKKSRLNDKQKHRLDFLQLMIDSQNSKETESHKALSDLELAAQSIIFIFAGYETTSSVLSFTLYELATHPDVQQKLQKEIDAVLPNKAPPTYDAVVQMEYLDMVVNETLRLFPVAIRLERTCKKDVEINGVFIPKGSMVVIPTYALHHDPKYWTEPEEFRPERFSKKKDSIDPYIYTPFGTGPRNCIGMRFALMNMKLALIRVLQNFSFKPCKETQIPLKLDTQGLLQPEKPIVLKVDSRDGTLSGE
Procedure, shortened: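 cDNA-expressed human CYP3A5 in baculovirus-insect-cell microsomes (1 mg/ml protein) was incubated with [¹⁴C]rivoglitazone (20 μM) in 50 mM potassium phosphate (pH 7.4) or 100 mM Tris-HCl (pH 7.5). NADPH-generating system: 2 mM NADP⁺, 20 mM glucose 6-phosphate, 2 units/ml G6PDH, 10 mM MgCl₂. Incubation ran 2 h at 37°C with shaking; insect-cell control supersomes served as control. Acetonitrile stop, supernatant concentrated, then radio-HPLC, LC-MS and LC-MS/MS.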

Cytochrome P450 1A2 = biological target: T3, Cytochrome P450 1A2 (Homo sapiens, UniProt P05177); test: Activity of human CYP1A2 expressed in microsomes isolated from baculovirus infected insect cell assessed as enzyme-mediated (2S,3S,4S,5R,6R)-6-((1-carboxy-2-(4-((6-methoxy-1-methyl-1H-benzo[d]imidazol-2-yl)methoxy)phenyl)ethylthio)carbonylamino)-3,4,5-trihydroxytetrahydro-2H-pyran-2-carboxylic acid formation at 20 uM after 2 hrs by radio-HPLC/LC-MS/MS analysis in presence of NADPH-generating system/SAM; assay type: ADME
T3 sequence (P05177 whole entry): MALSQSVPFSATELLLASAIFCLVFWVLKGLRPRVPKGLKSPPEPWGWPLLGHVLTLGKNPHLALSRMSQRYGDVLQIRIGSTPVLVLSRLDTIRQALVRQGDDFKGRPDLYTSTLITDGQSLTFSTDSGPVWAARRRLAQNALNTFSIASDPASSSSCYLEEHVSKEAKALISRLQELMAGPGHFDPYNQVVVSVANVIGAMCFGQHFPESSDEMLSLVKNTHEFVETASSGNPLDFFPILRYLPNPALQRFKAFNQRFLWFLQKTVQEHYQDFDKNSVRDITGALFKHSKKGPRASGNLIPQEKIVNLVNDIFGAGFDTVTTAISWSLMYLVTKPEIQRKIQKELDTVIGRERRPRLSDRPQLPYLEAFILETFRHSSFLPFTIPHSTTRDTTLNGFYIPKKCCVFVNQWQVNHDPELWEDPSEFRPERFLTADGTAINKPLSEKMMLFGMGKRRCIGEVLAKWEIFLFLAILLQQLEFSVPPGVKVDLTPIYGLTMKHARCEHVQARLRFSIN

[4] = Drug metabolism in monkey hepatocytes assessed as formation of 5-hydroxy-5-(4-((6-methoxy-1-methyl-1H-benzo[d]imidazol-2-yl)methoxy)benzyl)thiazolidine-2,4-dione at 30 uM after 3 hrs by radio-HPLC/LC-MS/MS analysis in presence of NADPH-generating system and NADPH-generating system/SAM; conditions: cynomolgus monkey
Cytochrome P450 2C9 = Cytochrome P450 2C9 (Homo sapiens, UniProt P11712); test: Activity of human CYP2C9 expressed in microsomes isolated from baculovirus infected insect cell assessed as enzyme-mediated 2-hydroxy-3-(4-((6-methoxy-1-methyl-1H-benzo[d]imidazol-2-yl)methoxy)phenyl)propanamide formation at 20 uM after 2 hrs by radio-HPLC/LC-MS/MS analysis in presence of NADPH-generating system and NADPH-generating system/SAM; assay type: ADME
Sequence of Cytochrome P450 2C9 (P11712 whole entry): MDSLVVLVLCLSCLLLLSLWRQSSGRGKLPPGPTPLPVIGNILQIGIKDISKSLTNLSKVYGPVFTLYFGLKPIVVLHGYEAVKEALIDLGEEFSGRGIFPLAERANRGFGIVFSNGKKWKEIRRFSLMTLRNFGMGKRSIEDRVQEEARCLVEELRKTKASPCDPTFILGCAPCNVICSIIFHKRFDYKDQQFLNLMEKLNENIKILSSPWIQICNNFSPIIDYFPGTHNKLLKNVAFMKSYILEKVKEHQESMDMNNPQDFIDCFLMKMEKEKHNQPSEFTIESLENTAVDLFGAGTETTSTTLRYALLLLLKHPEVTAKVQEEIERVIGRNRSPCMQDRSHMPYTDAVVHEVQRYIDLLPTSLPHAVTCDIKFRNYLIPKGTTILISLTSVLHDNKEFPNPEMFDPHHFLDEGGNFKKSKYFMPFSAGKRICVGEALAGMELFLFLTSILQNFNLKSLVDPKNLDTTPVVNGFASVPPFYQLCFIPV

[5] = Drug metabolism in cynomolgus monkey liver microsomes assessed as formation of 3-(4-((6-methoxy-1-methyl-1H-benzo[d]imidazol-2-yl)methoxy)phenyl)-2-(methylthio)propanoic acid at 20 uM after 2 to 4 hrs by radio-HPLC/LC-MS/MS analysis in presence of NADPH-generating system/SAM and UDPGA/SAM; assay type: ADME, Macaca fascicularis

Drug metabolism [1]: metabolite_detected
Drug metabolism [2]: metabolite_not_detected
Drug metabolism [3]: metabolite_not_detected
Drug metabolism (Cytochrome P450 3A5): metabolite_not_detected
Drug metabolism (Cytochrome P450 1A2): metabolite_not_detected
Drug metabolism [4]: metabolite_detected
Drug metabolism (Cytochrome P450 2C9): metabolite_detected
Drug metabolism [5]: metabolite_detected
Structure (SMILES): COc1ccc2nc(COc3ccc(C[14CH]4SC(=O)NC4=O)cc3)n(C)c2c1.Cl (racemic)
